Active and inactive are the calls of the source. No cut-off for these calls is given here.
Columns and labels:
[1] = test system: HCC827; assay: Antiproliferative activity against human HCC827 cells after 72 hrs by MTT assay; format: functional, cell-based; conditions: HCC827, 72 h
In short: (§1)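 Cells seeded at 3000/well in growth medium with 10% FBS and left overnight. Treated in triplicate for 72 h at nine concentrations (0.458 to 30,000 nM), with DMSO-only controls. MTT (5 mg/mL) added for the last 4 h, formazan dissolved in DMSO, absorbance read at 490 nm. IC50 from non-linear sigmoidal dose-response fit.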

[2] = test system: NCI-H3255; assay: Antiproliferative activity against human H3255 cells after 72 hrs by MTT assay; format: functional, cell-based; conditions: NCI-H3255, 72 h; in short: as §1
[3] = molecular target: Fibroblast growth factor receptor 1 (Homo sapiens) (UniProt P11362); assay: Inhibition of N-terminal GST-tagged human FGFR1 cytoplasmic domain (398 to 822 residues) expressed in baculovirus expression system at […] using FAM-labeled peptide as substrate after 10 mins by mobility shift assay relative to control
In short: (§2)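 Caliper mobility-shift kinase assay. Kinase in kinase base buffer was preincubated with compound for 10 min at room temperature. FAM-labelled peptide and ATP at Km were then added, and the reaction ran at 28 °C until quenched with buffer. Screening concentration was 1 µM. Percent inhibition = (max − conversion)/(max − min) × 100, with DMSO as max and a low control as min.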

[4] = test system: A-431; assay: Antiproliferative activity against human A431 cells after 72 hrs by MTT assay; format: functional, cell-based; conditions: A-431, 72 h; in short: as §1
[5] = test system: NCI-H1975; assay: Antiproliferative activity against human NCI-H1975 cells after 72 hrs by MTT assay; format: functional, cell-based; conditions: NCI-H1975, 72 h; in short: as §1
[6] = test system: PC-9; assay: Antiproliferative activity against human PC9 cells after 72 hrs by MTT assay; format: functional, cell-based; conditions: PC-9, 72 h; in short: as §1
[7] = molecular target: Epidermal growth factor receptor (Homo sapiens, UniProt P00533, DEL747/DEL747-750); assay: Inhibition of N-terminal GST-tagged human EGFR del 747-750 mutant cytoplasmic domain expressed in baculovirus expression system using FAM-labeled peptide as substrate after 10 mins by mobility shift assay
[8] = molecular target: Epidermal growth factor receptor (Homo sapiens, UniProt P00533); assay: Inhibition of N-terminal GST-tagged wild type human EGFR cytoplasmic domain (669 to 1210 residues) expressed in baculovirus expression system using FAM-labeled peptide as substrate after 10 mins by mobility shift assay
[9] = molecular target: Vascular endothelial growth factor receptor 2 (Homo sapiens) (UniProt P35968); assay: Inhibition of N-terminal GST-tagged human KDR cytoplasmic domain (790 to 1356 residues) expressed in baculovirus expression system at […] using FAM-labeled peptide as substrate after 10 mins by mobility shift assay relative to control; in short: as §2
[10] = test system: BEAS-2B; assay: Cytotoxicity against human BEAS2B cells after 72 hrs by MTT assay; format: cell-based; in short: as §1
[11] = test system: HCC827; assay: Induction of apoptosis in human HCC827 cells assessed as late apoptotic cells at 1000 nM after 48 hrs by Annexin V-FITC/PI staining based flow cytometry (reference value: 1.15%); format: functional
[12] = test system: NCI-H1975; assay: Induction of apoptosis in human NCI-H1975 cells assessed as viable cells at 1000 nM after 48 hrs by Annexin V-FITC/PI staining based flow cytometry (reference value: 93.7%); format: functional; conditions: NCI-H1975, 48 h, read-out: Activity
[13] = test system: NCI-H3255; assay: Induction of apoptosis in human H3255 cells assessed as viable cells at 1000 nM after 48 hrs by Annexin V-FITC/PI staining based flow cytometry (reference value: 87.9%); format: functional; conditions: NCI-H3255, 48 h, read-out: Activity
[14] = test system: A-431; assay: Induction of apoptosis in human A431 cells assessed as late apoptotic cells at 1000 nM after 48 hrs by Annexin V-FITC/PI staining based flow cytometry (reference value: 2.11%); format: functional
[15] = test system: NCI-H1975; assay: Induction of apoptosis in human NCI-H1975 cells assessed as early apoptotic cells at 1000 nM after 48 hrs by Annexin V-FITC/PI staining based flow cytometry (reference value: 2.07%); format: functional
[16] = test system: NCI-H1975; assay: Induction of apoptosis in human NCI-H1975 cells assessed as necrotic cells at 1000 nM after 48 hrs by Annexin V-FITC/PI staining based flow cytometry (reference value: 2.31%); format: functional
[17] = test system: NCI-H1975; assay: Cell cycle arrest in human NCI-H1975 cells assessed as accumulation at G2/M phase at 500 nM after 24 hrs by propidium iodide staining based flow cytometry; format: functional
In short: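 H1975 cells (2×10^5) seeded in 6-well plates overnight, then given fresh growth medium with drug (50–500 nM range; reference drug 500 nM) or 1‰ DMSO control for 24 h; cells collected with medium, washed in cold PBS, fixed in 70% cold ethanol at –20 °C overnight, stained with PI/RNase buffer, analysed by flow cytometry; triplicates, mean ± SEM.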

[18] = test system: NCI-H1975; assay: Induction of apoptosis in human NCI-H1975 cells assessed as late apoptotic cells at 1000 nM after 48 hrs by Annexin V-FITC/PI staining based flow cytometry (reference value: 1.91%); format: functional
[19] = test system: NCI-H3255; assay: Induction of apoptosis in human H3255 cells assessed as early apoptotic cells at 1000 nM after 48 hrs by Annexin V-FITC/PI staining based flow cytometry (reference value: 3.22%); format: functional
[20] = test system: A-431; assay: Induction of apoptosis in human A431 cells assessed as early apoptotic cells at 1000 nM after 48 hrs by Annexin V-FITC/PI staining based flow cytometry (reference value: 3.40%); format: functional
[21] = test system: HCC827; assay: Induction of apoptosis in human HCC827 cells assessed as viable cells at 1000 nM after 48 hrs by Annexin V-FITC/PI staining based flow cytometry (reference value: 94.6%); format: functional; conditions: HCC827, 48 h, read-out: Activity
[22] = test system: A-431; assay: Induction of apoptosis in human A431 cells assessed as necrotic cells at 1000 nM after 48 hrs by Annexin V-FITC/PI staining based flow cytometry (reference value: 4.16%); format: functional
[23] = test system: NCI-H3255; assay: Induction of apoptosis in human H3255 cells assessed as necrotic cells at 1000 nM after 48 hrs by Annexin V-FITC/PI staining based flow cytometry (reference value: 7.06%); format: functional
[24] = test system: NCI-H3255; assay: Induction of apoptosis in human H3255 cells assessed as late apoptotic cells at 1000 nM after 48 hrs by Annexin V-FITC/PI staining based flow cytometry (reference value: 1.77%); format: functional
[25] = test system: A-431; assay: Induction of apoptosis in human A431 cells assessed as viable cells at 1000 nM after 48 hrs by Annexin V-FITC/PI staining based flow cytometry (reference value: 90.3%); format: functional; conditions: A-431, 48 h, read-out: Activity
[26] = test system: HCC827; assay: Induction of apoptosis in human HCC827 cells assessed as necrotic cells at 1000 nM after 48 hrs by Annexin V-FITC/PI staining based flow cytometry (reference value: 1.41%); format: functional
[27] = test system: HCC827; assay: Induction of apoptosis in human HCC827 cells assessed as early apoptotic cells at 1000 nM after 48 hrs by Annexin V-FITC/PI staining based flow cytometry (reference value: 2.83%); format: functional

Sequence of Epidermal growth factor receptor (Homo sapiens, UniProt P00533, DEL747/DEL747-750) (P00533 with tags, fused parts or gaps DEL747/DEL747-750 limits assumed): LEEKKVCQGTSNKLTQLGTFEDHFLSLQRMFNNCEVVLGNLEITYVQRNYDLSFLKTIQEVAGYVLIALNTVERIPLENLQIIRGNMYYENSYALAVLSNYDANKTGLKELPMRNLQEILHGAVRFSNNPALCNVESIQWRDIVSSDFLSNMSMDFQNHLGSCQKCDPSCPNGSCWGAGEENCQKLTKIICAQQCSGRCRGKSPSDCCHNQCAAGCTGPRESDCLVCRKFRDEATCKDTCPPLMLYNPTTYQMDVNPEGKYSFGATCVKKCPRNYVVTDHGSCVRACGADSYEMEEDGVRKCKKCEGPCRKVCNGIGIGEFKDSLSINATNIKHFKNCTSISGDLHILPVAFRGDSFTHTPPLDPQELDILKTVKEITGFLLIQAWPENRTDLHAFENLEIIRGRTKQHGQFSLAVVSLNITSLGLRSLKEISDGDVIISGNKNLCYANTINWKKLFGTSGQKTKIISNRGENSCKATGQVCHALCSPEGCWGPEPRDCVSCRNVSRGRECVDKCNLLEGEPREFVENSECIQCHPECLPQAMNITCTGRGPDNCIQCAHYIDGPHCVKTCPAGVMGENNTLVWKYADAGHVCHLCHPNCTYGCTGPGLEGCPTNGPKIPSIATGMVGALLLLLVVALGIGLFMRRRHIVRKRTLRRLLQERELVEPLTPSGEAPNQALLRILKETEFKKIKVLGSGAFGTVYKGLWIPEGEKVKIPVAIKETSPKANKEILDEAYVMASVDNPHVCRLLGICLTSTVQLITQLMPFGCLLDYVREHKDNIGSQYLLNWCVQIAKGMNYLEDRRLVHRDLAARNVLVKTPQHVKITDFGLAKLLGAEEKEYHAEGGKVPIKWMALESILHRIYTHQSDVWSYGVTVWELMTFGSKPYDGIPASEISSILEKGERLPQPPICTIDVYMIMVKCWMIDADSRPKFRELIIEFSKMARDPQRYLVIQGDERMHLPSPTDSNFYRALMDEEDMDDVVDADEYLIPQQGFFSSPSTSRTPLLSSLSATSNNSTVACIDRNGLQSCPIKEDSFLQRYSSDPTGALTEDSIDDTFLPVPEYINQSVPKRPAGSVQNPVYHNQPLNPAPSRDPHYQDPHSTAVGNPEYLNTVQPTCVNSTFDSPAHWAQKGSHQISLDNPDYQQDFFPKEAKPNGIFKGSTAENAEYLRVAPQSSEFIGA
Sequence of Vascular endothelial growth factor receptor 2 (Homo sapiens) (P35968 whole entry, the tested form may be a part): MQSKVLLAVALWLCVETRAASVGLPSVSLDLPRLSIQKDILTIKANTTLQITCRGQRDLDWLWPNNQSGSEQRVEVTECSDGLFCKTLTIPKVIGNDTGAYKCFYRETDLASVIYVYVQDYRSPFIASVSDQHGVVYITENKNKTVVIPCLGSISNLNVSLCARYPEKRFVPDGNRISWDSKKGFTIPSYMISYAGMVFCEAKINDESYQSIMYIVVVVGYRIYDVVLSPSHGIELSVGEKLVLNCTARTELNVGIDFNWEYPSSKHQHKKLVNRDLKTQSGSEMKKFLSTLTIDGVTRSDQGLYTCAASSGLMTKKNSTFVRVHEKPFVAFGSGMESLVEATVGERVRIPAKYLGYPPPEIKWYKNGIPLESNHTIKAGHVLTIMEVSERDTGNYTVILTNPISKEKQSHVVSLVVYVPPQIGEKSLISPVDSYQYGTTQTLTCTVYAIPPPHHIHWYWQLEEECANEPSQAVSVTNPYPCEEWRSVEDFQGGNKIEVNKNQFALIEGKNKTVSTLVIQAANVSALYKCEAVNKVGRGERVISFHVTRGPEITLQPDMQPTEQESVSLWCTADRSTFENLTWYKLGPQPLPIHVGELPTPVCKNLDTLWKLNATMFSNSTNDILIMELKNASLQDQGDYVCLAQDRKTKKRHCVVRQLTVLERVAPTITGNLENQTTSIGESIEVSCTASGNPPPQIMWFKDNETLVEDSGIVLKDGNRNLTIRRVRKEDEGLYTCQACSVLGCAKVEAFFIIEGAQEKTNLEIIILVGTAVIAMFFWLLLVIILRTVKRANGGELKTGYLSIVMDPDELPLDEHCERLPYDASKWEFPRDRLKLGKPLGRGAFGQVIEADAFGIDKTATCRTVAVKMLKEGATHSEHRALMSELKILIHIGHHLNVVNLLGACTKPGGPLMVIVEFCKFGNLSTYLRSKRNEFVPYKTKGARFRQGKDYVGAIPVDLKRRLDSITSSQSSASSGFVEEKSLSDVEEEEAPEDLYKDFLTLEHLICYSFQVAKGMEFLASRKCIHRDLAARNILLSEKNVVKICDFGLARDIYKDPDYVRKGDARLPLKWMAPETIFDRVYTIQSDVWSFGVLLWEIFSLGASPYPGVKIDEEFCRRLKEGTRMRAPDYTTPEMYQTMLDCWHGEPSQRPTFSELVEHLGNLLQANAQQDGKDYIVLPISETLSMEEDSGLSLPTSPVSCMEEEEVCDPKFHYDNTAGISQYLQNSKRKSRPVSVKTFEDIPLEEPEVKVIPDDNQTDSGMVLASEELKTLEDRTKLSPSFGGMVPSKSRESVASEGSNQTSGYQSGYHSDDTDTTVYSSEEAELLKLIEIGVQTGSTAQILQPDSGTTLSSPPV
Sequence of Epidermal growth factor receptor (Homo sapiens, UniProt P00533) (P00533 whole entry, the tested form may be a part): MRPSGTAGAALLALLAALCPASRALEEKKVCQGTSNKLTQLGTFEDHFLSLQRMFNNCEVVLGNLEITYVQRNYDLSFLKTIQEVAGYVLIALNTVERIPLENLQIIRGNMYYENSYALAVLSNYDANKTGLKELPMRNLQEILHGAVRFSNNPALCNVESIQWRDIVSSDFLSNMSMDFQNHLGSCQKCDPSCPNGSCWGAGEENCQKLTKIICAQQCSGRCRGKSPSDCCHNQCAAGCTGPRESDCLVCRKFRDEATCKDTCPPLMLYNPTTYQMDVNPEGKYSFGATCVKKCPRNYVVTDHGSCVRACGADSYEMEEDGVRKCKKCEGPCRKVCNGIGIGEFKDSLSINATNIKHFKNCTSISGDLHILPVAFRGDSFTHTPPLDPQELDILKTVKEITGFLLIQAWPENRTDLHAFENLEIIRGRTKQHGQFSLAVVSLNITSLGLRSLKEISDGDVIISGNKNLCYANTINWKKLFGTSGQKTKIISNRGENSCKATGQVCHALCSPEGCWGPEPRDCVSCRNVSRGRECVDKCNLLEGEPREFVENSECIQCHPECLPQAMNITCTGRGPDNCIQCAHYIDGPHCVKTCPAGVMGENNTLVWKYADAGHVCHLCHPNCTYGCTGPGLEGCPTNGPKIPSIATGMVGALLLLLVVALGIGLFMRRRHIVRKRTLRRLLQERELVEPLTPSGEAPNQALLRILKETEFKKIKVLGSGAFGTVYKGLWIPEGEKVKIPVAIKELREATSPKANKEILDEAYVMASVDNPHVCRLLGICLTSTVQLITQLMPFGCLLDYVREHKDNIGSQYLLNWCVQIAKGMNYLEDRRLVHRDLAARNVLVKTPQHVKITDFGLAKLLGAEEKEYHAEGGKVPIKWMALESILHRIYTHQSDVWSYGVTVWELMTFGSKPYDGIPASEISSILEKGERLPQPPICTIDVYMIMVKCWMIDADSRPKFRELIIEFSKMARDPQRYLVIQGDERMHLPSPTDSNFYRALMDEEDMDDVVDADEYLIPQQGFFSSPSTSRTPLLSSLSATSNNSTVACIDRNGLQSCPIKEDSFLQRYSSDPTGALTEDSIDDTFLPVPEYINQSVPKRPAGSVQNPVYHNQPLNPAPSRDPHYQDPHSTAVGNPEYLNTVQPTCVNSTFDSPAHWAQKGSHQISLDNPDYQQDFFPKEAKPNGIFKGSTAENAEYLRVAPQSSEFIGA

| SMILES | IC50 [1] | IC50 [2] | inhibition [3] | IC50 [4] | IC50 [5] | IC50 [6] | IC50 [7] | IC50 [8] | inhibition [9] | IC50 [10] | also measured |
| --- | --- | --- | --- | --- | --- | --- | --- | --- | --- | --- | --- |
| Clc1ccc(Nc2cc(Nc3cccc(Cl)n3)ncn2)cc1 | > 30000 nM | > 30000 nM | -5.7% | > 30000 nM | > 30000 nM | 1180 nM | 229 nM | 324 nM | 8.5% | 18000 nM |  |
| COc1cc2ncnc(Nc3cccc(Cl)c3F)c2cc1OC(=O)N1CCN(C)C[C@H]1C [AZD-3759] | 30 nM | 90 nM |  | 3500 nM | 24200 nM | 50 nM |  |  |  | 18700 nM | Activity [11]: 12.8%; viability at 1 µM [12]: 82%; viability at 1 µM [13]: 83.7%; Activity [14]: 2.88%; Activity [15]: 9.95%; Activity [16]: 2.65%; Activity [17]: inactive; Activity [18]: 5.39%; Activity [19]: 8.51%; Activity [20]: 7.35%; viability at 1 µM [21]: 78.4%; Activity [22]: 1.17%; Activity [23]: 6.05%; Activity [24]: 1.71%; viability at 1 µM [25]: 88.6%; Activity [26]: 2.77%; Activity [27]: 6.11% |
| COc1cccc(Nc2cc(Nc3cccc(Cl)c3)ncn2)c1 | 4040 nM | > 30000 nM | -3.8% | 15200 nM | > 30000 nM | 1660 nM | 974 nM | > 10000 nM | 19.2% | 17600 nM |  |
| O=C(Nc1cc(Nc2ccc(Cl)cc2)ncn1)c1ccc(F)cc1 | > 30000 nM | > 30000 nM | 16.3% | > 30000 nM | 17600 nM | 820 nM | 1410 nM | > 10000 nM | 9.3% | 18600 nM |  |
| COc1ccc(OC)c(Nc2cc(Nc3ccc(F)cc3)ncn2)c1 | 1720 nM | > 30000 nM | -3.1% | > 30000 nM | > 30000 nM | 640 nM | 208 nM | 336 nM | 12.4% | 18000 nM |  |
| O=C(Nc1cc(N2CCOCC2)ncn1)c1ccc(F)cc1 | 1960 nM | 1870 nM | 8.8% | 1130 nM | 1970 nM | 870 nM | 63 nM | 131 nM | 31% | 21000 nM |  |
| O=C(O)CCC(=O)Nc1cc(Nc2ccc(Cl)cc2)ncn1 | 3130 nM | 4370 nM | 5.2% | 1900 nM | 2730 nM | 790 nM | 792 nM | > 10000 nM | 15.7% | 19000 nM |  |
| CCOc1ccc(Nc2cc(NC(=O)c3ccccc3)ncn2)cc1 | 7000 nM | 9170 nM | -8.8% | 6540 nM | 7070 nM | 2090 nM | 754 nM | > 10000 nM | 11.3% | 17400 nM |  |
| CCOC(=O)CCCC(=O)Nc1cc(Nc2cccc(Cl)c2)ncn1 | > 30000 nM | > 30000 nM | 0.5% | 490 nM | > 30000 nM | > 30000 nM | > 10000 nM | 27 nM | 16% | 21100 nM |  |
| O=C(O)CCCC(=O)Nc1cc(Nc2ccccc2)ncn1 | 2220 nM | 2940 nM | -4% | 1190 nM | 1850 nM | 940 nM | 105 nM | > 10000 nM | 4.9% | 17900 nM |  |
| COc1ccc(OC)c(Nc2cc(Nc3ccc(N4CCN(C)CC4)cc3)ncn2)c1 | 24300 nM | > 30000 nM | 4.7% | > 30000 nM | > 30000 nM | > 30000 nM | > 10000 nM | 288 nM | 28.5% | 18100 nM |  |
| COc1ccc(OC)c(Nc2cc(NC(=O)CCCC(=O)O)ncn2)c1 |  |  | -3.7% |  |  |  | > 10000 nM | 68 nM | 23.6% |  |  |
| CCOC(=O)c1ccc(Nc2cc(Nc3cccc(OC)c3)ncn2)cc1 |  |  | -9.3% |  |  |  | 1190 nM | > 10000 nM | 11.7% |  |  |

From ChEMBL document CHEMBL4265907, “Design, synthesis and pharmacological evaluation of N4,N6-disubstituted pyrimidine-4,6-diamine derivatives as potent EGFR inhibitors in non-small cell lung cancer” (Eur J Med Chem, 2018)
